Results: ChEMBL document CHEMBL1131436, “Repaglinide and related hypoglycemic benzoic acid derivatives” (1998)
Values joined by “and” are separate entries in the source; they are usually repeats but may differ in a detail not shown here. Equal entries are not always repeated. Active and inactive are the calls of the source. The rule behind the calls is not given here.

Experiments:
Rattus norvegicus [1] = assay: Maximum % decrease of blood glucose (deltaBG) was observed within 4 hour after administration orally at 0.1 mg/kg dose to fasted adult female rats versus a control group; type: functional; conditions: route oral
Outline: (§1)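 Female Wistar rats (Chbb THOM, SPF, 200-220 g), fasted 24 h, dosed orally by gavage as suspension in 1.5% Tylose methylcellulose (10 mL/kg). Whole blood from retrobulbar plexus under light halothane, deproteinized with 0.33 M HClO4; glucose by hexokinase/G6PDH, hourly up to 4 h. % decrease vs control group (N = 7), Student's t-test, P ≤ 0.05.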

Rattus norvegicus [2] = assay: Maximum % decrease of blood glucose (deltaBG) was observed within 1 hour after administration orally at 0.1 mg/kg dose to fasted adult female rats versus a control group; type: functional; conditions: route oral; outline: as §1
Rattus norvegicus [3] = assay: Half-maximal effective dose was measured on rat blood glucose after administrating at 4 hr; type: functional
Outline: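 Adult fasted female Wistar rats (Chbb THOM, SPF, 200-220 g), food withdrawn 24 h; oral gavage of suspension in 1.5% Tylose (methylcellulose), 10 mL/kg. Retrobulbar blood under light halothane; glucose by hexokinase/G6PDH after HClO4 deproteinization, hourly to 4 h. ED50 from fit of glucose vs dose, y = b + [a × k/(k + x^nH)], Hill coefficient nH.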

Rattus norvegicus [4] = assay: Maximum % decrease of blood glucose (deltaBG) was observed within 3 hour after administration orally at 0.1 mg/kg dose to fasted adult female rats versus a control group; type: functional; conditions: route oral; outline: as §1
Rattus norvegicus [5] = assay: Maximum % decrease of blood glucose (deltaBG) was observed within 4 hour after administration orally at 0.3 mg/kg dose to fasted adult female rats versus a control group; type: functional; conditions: route oral; outline: as §1
Rattus norvegicus [6] = assay: Maximum % decrease of blood glucose (deltaBG) was observed within 2 hour after administration orally at 0.1 mg/kg dose to fasted adult female rats versus a control group; type: functional; conditions: route oral; outline: as §1
Rattus norvegicus [7] = assay: Maximum % decrease of blood glucose (deltaBG) was observed within 0.5 hour after administration orally at 0.1 mg/kg dose to fasted adult female rats versus a control group; type: functional; conditions: route oral
Rattus norvegicus [8] = assay: Maximum % decrease of blood glucose (deltaBG) was observed within 4 hour after administration orally at 5 mg/kg dose to fasted adult female rats versus a control group; NS =' not significant'; type: functional, organism-based; design: dose 5 mg/kg; outline: as §1
Rattus norvegicus [9] = assay: Maximum % decrease of blood glucose (deltaBG) was observed within 2 hour after administration orally at 0.5 mg/kg dose to fasted adult female rats versus a control group; type: functional; conditions: route oral; outline: as §1
Rattus norvegicus [10] = assay: Maximum % decrease of blood glucose (deltaBG) was observed within 3 hour after administration orally at 0.5 mg/kg dose to fasted adult female rats versus a control group; type: functional; conditions: route oral; outline: as §1
Rattus norvegicus [11] = assay: Maximum % decrease of blood glucose (deltaBG) was observed within 1 hour after administration orally at 0.5 mg/kg dose to fasted adult female rats versus a control group; type: functional; conditions: route oral; outline: as §1
Rattus norvegicus [12] = assay: Maximum % decrease of blood glucose (deltaBG) was observed within 4 hour after administration orally at 0.5 mg/kg dose to fasted adult female rats versus a control group; type: functional; conditions: route oral; outline: as §1
Rattus norvegicus [13] = assay: Maximum % decrease of blood glucose (deltaBG) was observed within 4 hour after administration orally at 0.01 mg/kg dose to fasted adult female rats versus a control group; type: functional; conditions: route oral; outline: as §1
Rattus norvegicus [14] = assay: Maximum % decrease of blood glucose (deltaBG) was observed within 4 hour after administration orally at 0.4 mg/kg dose to fasted adult female rats versus a control group; type: functional; conditions: route oral; outline: as §1
Rattus norvegicus [15] = assay: Maximum % decrease of blood glucose (deltaBG) was observed within 4 hour after administration orally at 0.6 mg/kg dose to fasted adult female rats versus a control group; type: functional; conditions: route oral; outline: as §1
Rattus norvegicus [16] = assay: Maximum % decrease of blood glucose (deltaBG) was observed within 4 hour after administration orally at 50 mg/kg dose to fasted adult female rats versus a control group; NS =' not significant'; type: functional, organism-based; design: dose 50 mg/kg; outline: as §1
Rattus norvegicus [17] = assay: Maximum % decrease of blood glucose (deltaBG) was observed within 4 hour after administration orally at 10 mg/kg dose to fasted adult female rats versus a control group; NS =' not significant'; type: functional, organism-based; design: dose 10 mg/kg; outline: as §1
Rattus norvegicus [18] = assay: Maximum % decrease of blood glucose (deltaBG) was observed within 1 hr after administration orally at 0.5 mg/kg dose to fasted adult female rats versus a control group; type: functional; conditions: route oral; outline: as §1
Rattus norvegicus [19] = assay: Maximum % decrease of blood glucose (deltaBG) was observed within 4 hour after administration orally at 1 mg/kg dose to fasted adult female rats versus a control group; type: functional; conditions: route oral, 1 mg/kg; outline: as §1
Rattus norvegicus [20] = assay: Maximum % decrease of blood glucose (deltaBG) was observed within 4 hour after administration orally at 0.25 mg/kg dose to fasted adult female rats versus a control group; type: functional; conditions: route oral
Outline: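 Adult female Wistar rats (Chbb THOM, SPF; 200-220 g) fasted 24 h, N=7 per group. Compound suspended in 1.5% methylcellulose (Tylose) and dosed by oral gavage at 10 mL/kg. Retrobulbar blood was drawn under light halothane hourly for up to 4 h. Glucose was read by hexokinase/G6PDH after HClO4 deproteinisation. Value is the maximum % fall versus vehicle controls; Student's t-test, P ≤ 0.05.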

Rattus norvegicus [21] = assay: Maximum % decrease of blood glucose (deltaBG) was observed within 4 hour after administration orally at 25 mg/kg dose to fasted adult female rats versus a control group; type: functional; conditions: route oral; outline: as §1
Rattus norvegicus [22] = organism: Rattus norvegicus; conditions: Blood, 0.1 mg/kg
Rattus norvegicus [23] = assay: Maximum % decrease of blood glucose (deltaBG) was observed within 3 hour after administration orally at 0.1 mg/kg dose to fasted adult female rats versus a control group; NS =' not significant'; type: functional, organism-based; design: dose 0.1 mg/kg; outline: as §1
Rattus norvegicus [24] = organism: Rattus norvegicus; conditions: Blood, 0.1 mg/kg; remark: listed apart in the source
Rattus norvegicus [25] = assay: Maximum % decrease of blood glucose (deltaBG) was observed within 4 hour after administration orally at 0.1 mg/kg dose to fasted adult female rats versus a control group; NS =' not significant'; type: functional, organism-based; design: dose 0.1 mg/kg; outline: as §1
Rattus norvegicus [26] = organism: Rattus norvegicus; conditions: Blood, 0.1 mg/kg; remark: listed apart in the source
Rattus norvegicus [27] = assay: Maximum % decrease of blood glucose (deltaBG) was observed within 4 hour after administration orally at 50 mg/kg dose to fasted adult female rats versus a control group; type: functional; conditions: route oral; outline: as §1
Rattus norvegicus [28] = assay: Maximum % decrease of blood glucose (deltaBG) was observed within 4 hour after administration orally at 100 mg/kg dose to fasted adult female rats versus a control group; type: functional; conditions: route oral; outline: as §1
Rattus norvegicus [29] = assay: Maximum % decrease of blood glucose (deltaBG) was observed within 4 hour after administration orally at 0.01 mg/kg dose to fasted adult female rats versus a control group; NS =' not significant'; type: functional, organism-based; design: dose 0.01 mg/kg; outline: as §1
Rattus norvegicus [30] = assay: Maximum % decrease of blood glucose (deltaBG) was observed within 4 hour after administration orally at 100 mg/kg dose to fasted adult female rats versus a control group; NS =' not significant'; type: functional, organism-based; design: dose 100 mg/kg; outline: as §1
[31] = Rattus norvegicus, Blood, 4 h, read-out: ED50

CCC1=C(C)CN(C(=O)NCCc2ccc(S(=O)(=O)NC(=O)N[C@H]3CC[C@H](C)CC3)cc2)C1=O [GLIMEPIRIDE]
Delta BG (Rattus norvegicus [1]): -18% | Delta BG (Rattus norvegicus [2]): -17% | ED50 (Rattus norvegicus [3]; [31]): 0.182 mg/kg | Delta BG (Rattus norvegicus [4]): -14% | Delta BG (Rattus norvegicus [5]): -35% | Delta BG (Rattus norvegicus [6]): -18% | Delta BG (Rattus norvegicus [7]): -8%

CC(NC(=O)Cc1ccc(C(=O)O)cc1)c1cc(Cl)ccc1N1CCCCCC1 (stereo not given)
Delta BG (Rattus norvegicus [8]): Not significant

CCCC(NC(=O)Cc1ccc(C(=O)O)c(OCC)c1)c1ccccc1N1CCCCC1 (stereo not given)
Delta BG (Rattus norvegicus [1]; 0.1 mg/kg): -32% and -18% | Delta BG (Rattus norvegicus [2]): -32% | Delta BG (Rattus norvegicus [9]): -36% | Delta BG (Rattus norvegicus [10]): -34% | Delta BG (Rattus norvegicus [11]): -43% | Delta BG (Rattus norvegicus [4]): -25% | Delta BG (Rattus norvegicus [12]): -35% | Delta BG (Rattus norvegicus [6]): -30%

CCOc1cc(CC(=O)N[C@@H](CC(C)C)c2ccccc2N2CCCCC2)ccc1C(=O)O (stereo in doubt; 6al) [REPAGLINIDE]
Delta BG (Rattus norvegicus [1]; 0.1 mg/kg): -44% | ED50 (Rattus norvegicus [3]): 0.022 mg/kg | Delta BG (Rattus norvegicus [13]): -19%

O=C(Cc1ccc(C(=O)O)cc1)NC(c1ccccc1)c1ccccc1N1CCCCC1 (stereo not given)
Delta BG (Rattus norvegicus [14]): -23% | ED50 (Rattus norvegicus [3]; [31]): 0.38 mg/kg | Delta BG (Rattus norvegicus [15]): -36%

CC(NC(=O)Cc1ccc(-c2nn[nH]n2)cc1)c1ccccc1N1CCCCC1 (stereo not given)
Delta BG (Rattus norvegicus [16]): Not significant

CCCC(NCCc1ccc(C(=O)O)cc1)c1ccccc1N1CCCCC1 (stereo not given)
Delta BG (Rattus norvegicus [17]): Not significant

CCCC(NC(=O)Cc1ccc(C(=O)O)cc1)c1ccccc1N1CCCCC1 (stereo not given)
Delta BG (Rattus norvegicus [1]; 0.1 mg/kg): -27% and -9% | Delta BG (Rattus norvegicus [2]): -27% | Delta BG (Rattus norvegicus [18]): -42% | Delta BG (Rattus norvegicus [9]): -34% | Delta BG (Rattus norvegicus [10]): -23% | ED50 (Rattus norvegicus [3]; [31]): 0.07 mg/kg | Delta BG (Rattus norvegicus [4]): -16% | Delta BG (Rattus norvegicus [12]): -18% | Delta BG (Rattus norvegicus [6]): -17%

O=C(O)c1ccc(CCNC(=O)c2cc(Cl)ccc2N2CCCCCCCC2)cc1
ED50 (Rattus norvegicus [3]; [31]): 0.38 mg/kg | Delta BG (Rattus norvegicus [19]): -40% and -39% | Delta BG (Rattus norvegicus [12]): -33% | Delta BG (Rattus norvegicus [20]): -13% and -18%

CCN(CC)c1ccc(Cl)cc1C(=O)NCCc1ccc(C(=O)O)cc1
Delta BG (Rattus norvegicus [21]): -35%

O=C(Cc1ccc(C(=O)O)cc1)N[C@@H](c1ccccc1)c1ccccc1N1CCCCC1
Delta BG (Rattus norvegicus [14]): -33%

COc1ccc(Cl)cc1C(=O)NCCc1ccc(S(=O)(=O)NC(=O)NC2CCCCC2)cc1 [GLYBURIDE]
Delta BG (Rattus norvegicus [22]): inactive | Delta BG (Rattus norvegicus [23]): inactive | ED50 (Rattus norvegicus [3]; [31]): 0.255 mg/kg | Delta BG (Rattus norvegicus [24]): inactive | Delta BG (Rattus norvegicus [25]): inactive | Delta BG (Rattus norvegicus [5]): -25% | Delta BG (Rattus norvegicus [26]): inactive

CC(NC(=O)Cc1ccc(S(N)(=O)=O)cc1)c1ccccc1N1CCCCC1 (stereo not given)
Delta BG (Rattus norvegicus [17]): Not significant

CCCC(NC(=O)Cc1ccccc1)c1ccccc1N1CCCCC1 (stereo not given)
Delta BG (Rattus norvegicus [27]): -10%

CC(C)(NC(=O)Cc1ccc(C(=O)O)cc1)c1cc(Cl)ccc1N1CCCCC1
Delta BG (Rattus norvegicus [17]): Not significant

CCOc1cc(CC(=O)N[C@@H](CC(C)C)c2ccccc2N2CCCCC2)ccc1C(=O)O (stereo in doubt; (S)-6al) [REPAGLINIDE]
Delta BG (Rattus norvegicus [1]; 0.1 mg/kg): -47% | Delta BG (Rattus norvegicus [2]): -47% | ED50 (Rattus norvegicus [3]): 0.01 mg/kg | Delta BG (Rattus norvegicus [4]): -34% | Delta BG (Rattus norvegicus [6]): -40% | Delta BG (Rattus norvegicus [13]): -21% | Delta BG (Rattus norvegicus [7]): -42%

O=C(O)c1ccc(CCNC(=O)c2cccc(Cl)c2)cc1
Delta BG (Rattus norvegicus [28]): -23%

CCOc1cc(CC(=O)NC(CC)c2ccccc2N2CCCCC2)ccc1C(=O)O (stereo not given)
Delta BG (Rattus norvegicus [1]): -42% | Delta BG (Rattus norvegicus [29]): Not significant

O=C(NCCc1ccccc1)c1cc(Cl)ccc1N1CCCCCCCC1
Delta BG (Rattus norvegicus [30]): Not significant

CCCC(NC(=O)Cc1ccc(C(=O)O)c(OC)c1)c1ccccc1N1CCCCC1 (stereo not given)
Delta BG (Rattus norvegicus [1]): -43% | Delta BG (Rattus norvegicus [2]): -43% | Delta BG (Rattus norvegicus [9]): -39% | Delta BG (Rattus norvegicus [23]): Not significant | Delta BG (Rattus norvegicus [10]): -37% | Delta BG (Rattus norvegicus [11]): -42% | Delta BG (Rattus norvegicus [25]): Not significant | Delta BG (Rattus norvegicus [12]): -31% | Delta BG (Rattus norvegicus [6]): -27% | Delta BG (Rattus norvegicus [7]): -38%
